According to article PMC10155261 (European journal of medicinal chemistry, 2022):

Legend:
[1] = test system: CCI-induced mechanical allodynia in rats; test: Chronic constriction injury; assay type: in vivo, Sprague-Dawley rats; details: i.p., 17.8 mg/kg
[2] = test system: fentanyl-induced mechanical hypersensitivity in rats; test: Fentanyl; assay type: in vivo; details: i.p.
Plasma protein binding = assay type: in vitro ADME; details: rat
How it was run: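 Equilibrium dialysis: test compound or controls at 1 μM in rat plasma, in triplicate, against buffer across a 12–14K MWCO cellulose membrane. Incubation ran 6 h at 37 °C with light agitation to equilibrium. Plasma and buffer were extracted with cold acetonitrile/methanol (1:1) and quantified by LC-MS/MS against standard curves. Acebutolol (low-bound) and warfarin (high-bound) served as controls.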

[3] = Metabolic stability in rat liver microsomes; assay type: in vitro ADME; details: pH 7.4
How it was run: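 Rat liver microsomes (0.5 mg/mL protein) were used in 100 mM potassium phosphate, pH 7.4, at 37 °C, with NADPH at 1 mM final. Samples were taken at 0, 5, 15, 30 and 45 min and quenched 1:1 in cold acetonitrile containing labetalol and glyburide. Parent was measured by LC-MS/MS, and half-life and in vitro clearance were calculated. Two independent experiments in duplicate.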

hLPA5 [4] = target: T1, hLPA5 (Homo sapiens, UniProt Q9H1C0); test: LPA5 TR-FRET Lance Ultra cAMP assay; assay type: cell-based; details: cAMP assay
T1 sequence (Q9H1C0 whole entry): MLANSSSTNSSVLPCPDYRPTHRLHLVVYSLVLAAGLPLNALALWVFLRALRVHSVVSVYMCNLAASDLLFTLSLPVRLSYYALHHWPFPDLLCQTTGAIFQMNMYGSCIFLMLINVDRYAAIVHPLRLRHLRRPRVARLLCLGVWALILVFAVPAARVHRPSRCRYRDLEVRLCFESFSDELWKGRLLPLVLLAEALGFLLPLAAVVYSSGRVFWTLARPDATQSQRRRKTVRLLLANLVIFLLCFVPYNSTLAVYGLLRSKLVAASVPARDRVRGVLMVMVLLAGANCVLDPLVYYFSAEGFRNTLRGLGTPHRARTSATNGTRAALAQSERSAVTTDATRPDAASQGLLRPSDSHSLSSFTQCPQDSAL

[5] = test system: >50 GPCRs (NIMH Psychoactive Drug Screening Program panel); test: NIMH PDSP radioligand binding panel; details: < 50% inhibition at 10 μM or pKi ≤ 6
dopamine D3 = dopamine D3 (Homo sapiens, UniProt P35462); test: NIMH PDSP radioligand binding, D3
Sequence of dopamine D3 (P35462 whole entry): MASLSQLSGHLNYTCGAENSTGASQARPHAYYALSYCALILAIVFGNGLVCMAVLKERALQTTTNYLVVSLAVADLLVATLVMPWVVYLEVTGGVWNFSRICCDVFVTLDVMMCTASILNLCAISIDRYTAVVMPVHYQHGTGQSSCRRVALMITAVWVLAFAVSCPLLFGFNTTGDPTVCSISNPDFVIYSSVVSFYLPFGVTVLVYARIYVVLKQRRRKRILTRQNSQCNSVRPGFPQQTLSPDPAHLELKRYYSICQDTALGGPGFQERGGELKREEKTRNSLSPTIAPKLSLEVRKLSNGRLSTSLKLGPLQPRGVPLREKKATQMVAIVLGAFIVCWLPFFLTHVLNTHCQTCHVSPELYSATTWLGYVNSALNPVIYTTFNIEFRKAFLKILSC

[6] = Bidirectional MDCK-MDR1 permeability; assay type: in vitro ADME; details: dog
How it was run: (§1)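 MDCK-mdr1 cells (passage 5) were grown on polycarbonate Transwell supports for 3 days and rinsed with warm HBSS. They were pre-incubated 30 min at 37 °C in HBSS with 10 mM HEPES and 0.25% BSA, pH 7.4, then TEER was measured. Test compound at 10 μM went to the apical donor (A-to-B) or basolateral donor (B-to-A) side, at 37 °C with light agitation. Receiver was sampled at 30, 60 and 90 min and analysed by LC-MS/MS. Papp came from dQ/dt, area 1.12 cm2 and initial donor concentration. Atenolol and propranolol were references.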

P-glycoprotein (MDR1) = test: Bidirectional MDCK-MDR1 permeability; assay type: in vitro ADME; details: dog, MDCK-MDR1, pH 7.4
How it was run: as §1

LPA1–LPA4 receptors = test: LPA1–LPA3 calcium mobilization; assay type: cell-based; details: 10 μM in Ca2+ for LPA1–LPA3 and cAMP for LPA4
How it was run: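 Selectivity was tested with test compound at 10 μM. LPA1–LPA3 calcium mobilization was run externally in CHO cells over-expressing each receptor, under the provider's protocols. LPA4 was a TR-FRET cAMP assay in LPA4-overexpressing CHO cells, following the LPA5 cAMP method but against 250 nM hexadecyl LPA 16:0 (EC80).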

[7] = test system: CFA-induced nociceptive hypersensitivity in rats; test: CFA-induced inflammatory pain model, von Frey mechanical nociception; assay type: in vivo, Sprague-Dawley rats; details: i.p.
hLPA5 [8] = target: T1, hLPA5; test: LPA5 calcium mobilization assay; assay type: cell-based; details: calcium assay
How it was run: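 RH7777-hLPA5 cells were plated on poly-D-lysine at 20,000 cells/well in 0.2% FBS medium for 18–20 h at 37 °C. They were loaded 45 min with Calcium 5 dye in HBSS, 20 mM HEPES and 2.5 mM probenecid, pH 7.4. Eight test-compound concentrations were pre-incubated for 15 min at 37 °C, then hexadecyl LPA 16:0 EC80 (30 nM) was added at 10 s. Fluorescence (485/525 nm) was read every 1 s for 90 s. IC50 came from a three-parameter logistic fit of RFU. Duplicate determinations; two or at least three independent experiments.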

[9] = test system: locomotor activity in rats; test: Locomotor activity; assay type: in vivo; details: 17.8 mg/kg i.p., 60 min pretreatment, P > 0.05

C#CC1CCN(C(=O)c2cn(-c3ccc4scc(C)c4c3)c(=O)c3cc(OC)c(OC)cc23)CC1 [Compound 66, 4-(4-Ethynylpiperidine-1-carbonyl)-6,7-dimethoxy-2-(3-methylbenzo[b]thiophen-5-yl)isoquinoli-n-1(2H)-one]
effect on CCI-induced mechanical allodynia [1]: completely reversed this hypersensitivity condition
dose achieving statistical significance in OIH model [2]: 5.6 mg/kg
effect on fentanyl-induced mechanical hypersensitivity (OIH) [2]: dose-dependently and significantly mitigated this mechanical hypersensitivity
fraction unbound at 6 h, 1 μM (Plasma protein binding): 0.01
CLint scaled at 0.75 h [3]: 74.7 mL/min/kg
fold less potent than 2 (hLPA5 [4]): 1.7 fold
affinity for panel receptors [5]: no significant affinity for most of the receptors
Ki (dopamine D3): 380 nM
Papp A→B at 90 min, 10 μM ([6]; MDCK-MDR1, pH 7.4): 30.4 ×10⁻⁶ cm/s
Papp B→A at 90 min, 10 μM ([6]; MDCK-MDR1, pH 7.4, Papp (B-to-A), MDCK-MDR1 Transwell, 10 μM): 38.7 ×10⁻⁶ cm/s
efflux ratio at 90 min, 10 μM (P-glycoprotein (MDR1)): < 2.5
LPA1–LPA4 inhibition (LPA1–LPA4 receptors): <50%
effect on CFA-induced nociceptive hypersensitivity ([7]; 17.8 mg/kg): markedly alleviated nociceptive hypersensitivity
duration of effect in CFA model ([7]; 65 and 66 at 17.8 mg/kg, 2 at 32 mg/kg): ~ 5 h
fold more potent than the 4-fluoro analog 65 (hLPA5 [8]): 2 fold
effect on locomotor activity [9]: did not have any measurable effect on the locomotor activity
